For orientation: IC50 means the point on the concentration scale where inhibition reaches its midpoint.

IC50 data for 42 compounds are collected here from ChEMBL document CHEMBL1154110, “Identification, structure-activity relationships and molecular modeling of potent triamine and piperazine opioid ligands” (Bioorg Med Chem, 2009).

The structures appear in SMILES notation. Bounds are passed on as bounds.

Assay [1] deals with Delta-type opioid receptor (Rattus norvegicus, UniProt P33533). The assay is described as follows: Displacement of [3H]DSLET from delta opioid receptor in rat brain by liquid scintillation counting. The format is tissue-based. (Displacement assays read how much labelled ligand stays bound in the presence of the test substance.)
Delta-type opioid receptor, sequence (P33533 whole entry): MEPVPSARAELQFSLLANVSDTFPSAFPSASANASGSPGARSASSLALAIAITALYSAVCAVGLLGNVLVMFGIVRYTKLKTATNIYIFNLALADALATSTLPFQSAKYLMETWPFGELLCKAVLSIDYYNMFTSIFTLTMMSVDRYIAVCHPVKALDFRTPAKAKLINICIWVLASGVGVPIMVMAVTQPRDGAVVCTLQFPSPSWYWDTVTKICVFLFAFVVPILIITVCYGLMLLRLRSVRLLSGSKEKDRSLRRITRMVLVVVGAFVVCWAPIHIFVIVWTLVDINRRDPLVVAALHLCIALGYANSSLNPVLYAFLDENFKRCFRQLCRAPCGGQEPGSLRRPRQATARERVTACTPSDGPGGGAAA
Assay [2] has as its target Mu-type opioid receptor (Rattus norvegicus, UniProt P33535). Description: Displacement of [3H]DAMGO from mu opioid receptor in rat brain by liquid scintillation counting. The format is tissue-based.
In assay [3] the target is Kappa-type opioid receptor (Cavia porcellus, UniProt P41144). Description: Displacement of [3H]U69593 from guinea pig kappa opioid receptor by liquid scintillation counting. The gist of the method:
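Receptor membrane suspension incubated with 3 nM [3H]U69,593 as the tritiated competitor. Unlabeled U50,488 served as the kappa standard: it generated a standard curve on every plate and defined nonspecific binding. IC50 values came from dose-response testing.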

Kappa-type opioid receptor, sequence (P41144 whole entry): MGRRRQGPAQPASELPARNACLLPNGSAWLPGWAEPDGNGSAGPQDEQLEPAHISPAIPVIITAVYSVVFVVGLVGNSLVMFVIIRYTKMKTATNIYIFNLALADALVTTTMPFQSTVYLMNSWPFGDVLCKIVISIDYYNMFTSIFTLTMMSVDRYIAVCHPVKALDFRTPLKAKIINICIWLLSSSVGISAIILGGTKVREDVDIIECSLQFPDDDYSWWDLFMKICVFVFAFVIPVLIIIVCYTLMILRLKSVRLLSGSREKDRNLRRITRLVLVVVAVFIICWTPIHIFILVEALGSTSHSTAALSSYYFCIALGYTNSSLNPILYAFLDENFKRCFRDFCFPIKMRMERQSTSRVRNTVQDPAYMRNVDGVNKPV
Mu-type opioid receptor, sequence (P33535 whole entry): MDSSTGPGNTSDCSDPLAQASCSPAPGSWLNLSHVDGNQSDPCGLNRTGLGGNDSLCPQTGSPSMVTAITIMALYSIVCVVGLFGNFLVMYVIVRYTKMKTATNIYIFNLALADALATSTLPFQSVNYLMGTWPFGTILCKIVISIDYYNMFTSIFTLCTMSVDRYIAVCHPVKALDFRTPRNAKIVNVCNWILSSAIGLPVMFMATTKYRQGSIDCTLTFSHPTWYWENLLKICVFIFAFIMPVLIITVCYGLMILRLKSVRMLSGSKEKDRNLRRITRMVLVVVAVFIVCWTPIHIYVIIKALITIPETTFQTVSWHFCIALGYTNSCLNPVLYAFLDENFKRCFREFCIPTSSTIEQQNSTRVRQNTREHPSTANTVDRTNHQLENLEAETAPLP

For the compound `CCC[C@H](CNC)NC[C@@H](CCC)NCC1CCCCCC1`, the IC50 in assay [1] was greater than 10000 nM; in assay [2], greater than 1000 nM; in assay [3], greater than 1000 nM.

With `CC(C)[C@H](CNCc1ccccc1)N1CCN(CCC2CC3CCC2C3)[C@@H](Cc2ccccc2)C1` (stereo partly specified), the figures for the IC50 in assay [1], in assay [2] and in assay [3] were greater than 10000 nM, greater than 1000 nM and greater than 1000 nM, respectively.

For the compound `CC(C)(C)CCN1CCN([C@@H](CNCc2ccccc2)Cc2ccc(O)cc2)C[C@@H]1Cc1ccc(O)cc1`, the IC50 in assay [1] was 4550 nM; in assay [2] it was greater than 1000 nM; in assay [3] it was 387 nM.

`CC(C)CCN1CCN([C@@H](CNCc2ccccc2)C(C)C)C[C@H]1C(C)C`: the results for the IC50 in assay [1], in assay [2] and in assay [3] were greater than 10000 nM, greater than 1000 nM and greater than 1000 nM, respectively.

As to `CNC[C@@H](Cc1ccc(O)cc1)N1CCN(CCCC(C)C)CC1`, the results for the IC50 in assay [1], in assay [2] and in assay [3] were greater than 10000 nM, 471 nM and greater than 1000 nM, respectively.

Turning to `CCC[C@H](CNC)NC[C@@H](CCC)NCC1CCC(C)CC1` (stereo partly specified), the results for the 50% inhibitory concentration (IC50) in assay [1], in assay [2] and in assay [3] were greater than 10000 nM, greater than 1000 nM and greater than 1000 nM, respectively.

Regarding `CNC[C@@H](Cc1ccc(O)cc1)N1CCN(CC2CCCCCC2)[C@@H](C(C)C)C1`, the IC50 in assay [1] was greater than 10000 nM; in assay [2], greater than 1000 nM; in assay [3], greater than 1000 nM.

In the case of `CNC[C@@H](Cc1ccc(O)cc1)N1CCN(CCc2cccc(C)c2)[C@@H](C(C)C)C1`, the half-maximal inhibitory concentration (IC50) in assay [1] is greater than 10000 nM; in assay [2], greater than 1000 nM; in assay [3], greater than 1000 nM.

Regarding `CCC[C@H](CN[C@H](CNC)Cc1ccc(O)cc1)NCCC12CC3CC(CC(C3)C1)C2`, the IC50 in assay [1] was greater than 10000 nM; in assay [2], 530 nM; in assay [3], 37 nM.

Regarding `CNC[C@@H](Cc1ccc(O)cc1)N1CCN(CCC2CC3CCC2C3)[C@@H](C(C)C)C1` (stereo partly specified), the IC50 was greater than 10000 nM in assay [1], greater than 1000 nM in assay [2] and greater than 1000 nM in assay [3].

`CC(C)[C@@H]1CN([C@@H](CNCc2ccccc2)C(C)C)CCN1CCc1ccccc1`: the IC50 was greater than 10000 nM in assay [1], greater than 1000 nM in assay [2] and greater than 1000 nM in assay [3].

As for `CNC[C@H](Cc1ccc(O)cc1)N1CCN(CCc2cccc(C)c2)[C@@H](C(C)C)C1`, the IC50 in assay [1] is greater than 10000 nM; in assay [2] it was 206 nM; in assay [3] it was greater than 1000 nM.

On to `CCC[C@H](CN[C@H](CNC)Cc1ccc(O)cc1)NCCC1CC2CCC1C2` (stereo partly specified), for which the IC50 in assay [1] was determined as 2100 nM; in assay [2], 174 nM; in assay [3] it was 17 nM.

For `CCCC[C@H](CNCc1ccccc1)N1CCN(CC(C)C)[C@H](Cc2ccc(O)cc2)C1`, the IC50 in assay [1] is greater than 10000 nM; in assay [2], greater than 1000 nM; in assay [3], 102 nM.

As to `CNC[C@@H](Cc1ccc(O)cc1)N1CCN(CCC2CC3CCC2C3)CC1` (stereo partly specified), the values for the 50% inhibitory concentration (IC50) in assay [1], in assay [2] and in assay [3] were greater than 10000 nM, 92 nM and 476 nM, respectively.

Regarding `CCC[C@H](CNC)NC[C@H](Cc1ccc(O)cc1)NCCC1CCCC1`, the half-inhibitory concentration (IC50) in assay [1] is greater than 10000 nM; in assay [2], 240 nM; in assay [3] it was 766 nM.

For `CNC[C@@H](Cc1ccc(O)cc1)N1CCN(CCC2CC3CCC2C3)[C@H](C(C)C)C1` (stereo partly specified), the results for the IC50 in assay [1], in assay [2] and in assay [3] were greater than 10000 nM, 336 nM and 230 nM, respectively.

For the compound `CNC[C@@H](Cc1ccc(O)cc1)N1CCN(CCCC2CCCCC2)[C@H](C(C)C)C1`, the figures for the IC50 in assay [1], in assay [2] and in assay [3] were greater than 10000 nM, 920 nM and 654 nM, respectively.

Take `CCC[C@H](CNC)NC[C@@H](CCC)NCCC1CCCC1`: the 50% inhibitory concentration (IC50) is greater than 10000 nM in assay [1], greater than 1000 nM in assay [2] and 102 nM in assay [3].

For `CCC[C@H](CNC)NC[C@H](Cc1ccc(O)cc1)NCC1CCC(C)CC1` (stereo partly specified), the concentration for half-maximal inhibition (IC50) in assay [1] is greater than 10000 nM; in assay [2] it was 225 nM; in assay [3], 1750 nM.

With `CNC[C@@H](Cc1ccc(O)cc1)N1CCN(CC2CCCCCC2)CC1`, the IC50 is greater than 10000 nM in assay [1], 90 nM in assay [2] and 223 nM in assay [3].

For `CNC[C@@H](Cc1ccc(O)cc1)N1CCN(CCCC(C)C)[C@@H](C(C)C)C1`, the half-inhibitory concentration (IC50) is greater than 10000 nM in assay [1], greater than 1000 nM in assay [2] and greater than 1000 nM in assay [3].

Turning to `CC[C@H](C)[C@@H](CNC)N1CCN(CCC2CC3CCC2C3)[C@H](C(C)C)C1` (stereo partly specified), the IC50 was greater than 10000 nM in assay [1], greater than 1000 nM in assay [2] and greater than 1000 nM in assay [3].

For `CNC[C@H](Cc1ccc(O)cc1)NC[C@H](Cc1ccc(O)cc1)NCCC1CCCC1`, the IC50 in assay [1] was 2880 nM; in assay [2] it was 170 nM; in assay [3], 186 nM.

On to `CCC(C)[C@@H](CNC)N1CCN(CCC23CC4CC(CC(C4)C2)C3)[C@H](C(C)C)C1` (stereo partly specified), for which the IC50 in assay [1] was greater than 10000 nM; in assay [2], greater than 1000 nM; in assay [3], 119 nM.

Take `CNC[C@H](Cc1ccc(O)cc1)NC[C@H](Cc1ccc(O)cc1)NCC1CCC(C)CC1` (stereo partly specified): the IC50 is greater than 10000 nM in assay [1], 313 nM in assay [2] and 102 nM in assay [3].

For the compound `CC[C@H](C)[C@@H](CNC)N1CCN(CCCC2CCCCC2)[C@H](C(C)C)C1`, the IC50 in assay [1] was greater than 10000 nM; in assay [2], greater than 1000 nM; in assay [3] it was 58 nM.

With `CCC[C@H](CNC)NC[C@@H](CCC)NCCC12CC3CC(CC(C3)C1)C2`, the IC50 is greater than 10000 nM in assay [1], greater than 1000 nM in assay [2] and greater than 1000 nM in assay [3].

`CC(C)[C@@H]1CN([C@@H](CNCc2ccccc2)C(C)C)CCN1CCC1CC2CCC1C2` (stereo partly specified): the IC50 is greater than 10000 nM in assay [1], greater than 1000 nM in assay [2] and greater than 1000 nM in assay [3].

As for `CCC[C@H](CN[C@H](CNC)Cc1ccc(O)cc1)NCC1CCC(C)CC1` (stereo partly specified), the values for the IC50 in assay [1], in assay [2] and in assay [3] were greater than 10000 nM, greater than 1000 nM and 14 nM, respectively.

Regarding `CNC[C@H](Cc1ccc(O)cc1)NC[C@H](Cc1ccc(O)cc1)NCC1CCCCCC1`, the figures for the IC50 in assay [1], in assay [2] and in assay [3] were greater than 10000 nM, 54 nM and 22 nM, respectively.

Turning to `CCC[C@H](CNC)NC[C@@H](CCC)NCCC1CC2CCC1C2` (stereo partly specified), the IC50 in assay [1] is greater than 10000 nM; in assay [2], greater than 1000 nM; in assay [3], greater than 1000 nM.

On to `CC(C)[C@@H]1CN([C@@H](CNCc2ccccc2)C(C)C)CCN1CCC1CCCC1`, for which the IC50 in assay [1] is greater than 10000 nM; in assay [2], greater than 1000 nM; in assay [3] it was greater than 1000 nM.

On to `CNC[C@H](Cc1ccc(O)cc1)N1CCN(CC2CCCCCC2)CC1`, for which the concentration for half-maximal inhibition (IC50) in assay [1] is greater than 10000 nM; in assay [2] it was 152 nM; in assay [3], 93 nM.

With `CCC[C@H](CN[C@H](CNC)Cc1ccc(O)cc1)NCCC1CCCC1`, the IC50 is greater than 10000 nM in assay [1], 648 nM in assay [2] and 97 nM in assay [3].

Consider `CCC[C@H](CNC)NC[C@H](Cc1ccc(O)cc1)NCCC1CC2CCC1C2` (stereo partly specified), for which the values for the IC50 in assay [1], in assay [2] and in assay [3] were greater than 10000 nM, 178 nM and 333 nM, respectively.

In the case of `CNC[C@H](Cc1ccc(O)cc1)N1CCN(CCC2CC3CCC2C3)CC1` (stereo partly specified), the IC50 in assay [1] was 1960 nM; in assay [2], 167 nM; in assay [3], 373 nM.

For `CCC[C@H](CNC)NC[C@H](Cc1ccc(O)cc1)NCC1CCCCCC1`, the concentration for half-maximal inhibition (IC50) in assay [1] is greater than 10000 nM; in assay [2], 107 nM; in assay [3] it was 439 nM.

For `CC(C)[C@H](CNCc1ccccc1)N1CCN(CCC2CCCC2)[C@@H](Cc2ccccc2)C1`, the figures for the concentration for half-maximal inhibition (IC50) in assay [1], in assay [2] and in assay [3] were greater than 10000 nM, greater than 1000 nM and greater than 1000 nM, respectively.

As for `CCCC[C@H](CNCc1ccccc1)N1CCN(CC2CCCCCC2)[C@H](Cc2ccc(O)cc2)C1`, the IC50 in assay [1] was greater than 10000 nM; in assay [2], greater than 1000 nM; in assay [3] it was 161 nM.

On to `CNC[C@H](Cc1ccc(O)cc1)N1CCN(CCC2CC3CCC2C3)[C@@H](C(C)C)C1` (stereo partly specified), for which the IC50 in assay [1] is greater than 10000 nM; in assay [2], 223 nM; in assay [3], 374 nM.

Turning to `CNC[C@H](Cc1ccc(O)cc1)NC[C@H](Cc1ccc(O)cc1)NCCC1CC2CCC1C2` (stereo partly specified), the IC50 in assay [1] is greater than 10000 nM; in assay [2], 270 nM; in assay [3], 452 nM.
